Results published in ChEMBL document CHEMBL1140581, “Structure-activity relationship study of [1,2,3]thiadiazole necroptosis inhibitors” (Bioorg Med Chem Lett, 2007).
Activity calls are given as the source filed them. The calls are words filed in the database; no cut-off is given here.

Test system: Jurkat
Assay: Inhibition of TNF-alpha-induced necroptosis in FADD-deficient human Jurkat T cells assessed as cell viability at 30 uM after 24 hrs by ATP-based assessement method
Format: functional
Outline: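 FADD-deficient Jurkat cells exposed 24 h to 10 ng/mL human TNF-α with compound at 30 μM. Viability by ATP-based luminescence, normalized to cells given compound without the necroptotic stimulus (set as 100%). N = 2, standard deviation.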

Question: For `CN1C(=O)N[C@H](Cc2c[nH]c3c(Cl)cccc23)C1=O`, which Activity is on record?
Answer: The Activity was “Active”.

Question: Which Activity does the source give for `C[C@H](NC(=O)c1snnc1C1CC1)c1c(F)cccc1Cl` here?
Answer: The Activity was “Active”.

Question: For `COc1ccc([C@H]2C3CCc4ccc(OC)cc4C3=NN2C(C)=O)cc1` (stereo not given in full), which Activity is on record?
Answer: Its Activity is “Active”.

Test system: Fibroblast
Assay: Inhibition of TNFalpha and zVAD-induced necroptosis in SV40-transformed mouse adult lung fibroblasts assessed as cell viability at 30 uM after 24 hrs by ATP-based assessement method
Format: functional
Outline: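 SV40-transformed mouse adult lung fibroblasts stimulated 24 h with 10 ng/mL human TNF-α plus 100 μM zVAD.fmk, compound at 30 μM. ATP-based viability, normalized to compound-treated cells without stimulus (100%). N = 2, standard deviation.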

Question: How did the Activity turn out when `CN1C(=O)N[C@H](Cc2c[nH]c3c(Cl)cccc23)C1=O` was run?
Answer: The Activity was “Active”.

Question: With `C[C@H](NC(=O)c1snnc1C1CC1)c1c(F)cccc1Cl` as the molecule, how does the Activity read?
Answer: Its Activity is “Active”.

Test system: L929
Assay: Inhibition of zVAD-induced necroptosis in […] assessed as cell viability at 30 uM after 24 hrs by ATP-based assessement method
Format: functional
Outline: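 L929 cells treated 24 h with 100 μM zVAD.fmk as the necroptotic stimulus, compound at 30 μM. ATP-based viability, normalized to compound-only cells without stimulus (100%). N = 2, standard deviation.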

Question: How did the Activity turn out when `CN1C(=O)N[C@H](Cc2c[nH]c3c(Cl)cccc23)C1=O` was run?
Answer: The Activity was “Active”.

Question: With `C[C@H](NC(=O)c1snnc1C1CC1)c1c(F)cccc1Cl` as the molecule, how does the Activity read?
Answer: Its Activity is “inactive”.

Question: `COc1ccc([C@H]2C3CCc4ccc(OC)cc4C3=NN2C(C)=O)cc1` (stereo not given in full) was tested. Which Activity did it give?
Answer: Its Activity is “inactive”.

Test system: L929
Assay: Inhibition of TNF-alpha-induced necroptosis in […] assessed as cell viability at 30 uM after 24 hrs by ATP-based assessement method
Format: functional
Outline: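 L929 cells given 10 ng/mL human TNF-α for 24 h with compound at 30 μM. ATP-based viability, normalized to compound-only cells without stimulus (100%). N = 2, standard deviation.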

Question: For `CN1C(=O)N[C@H](Cc2c[nH]c3c(Cl)cccc23)C1=O`, which Activity is on record?
Answer: The Activity was “Active”.

Question: For `C[C@H](NC(=O)c1snnc1C1CC1)c1c(F)cccc1Cl`, which Activity is on record?
Answer: Its Activity is “Active”.

Question: For `COc1ccc([C@H]2C3CCc4ccc(OC)cc4C3=NN2C(C)=O)cc1` (stereo not given in full), which Activity is on record?
Answer: Its Activity is “Active”.

Test system: Jurkat
Assay: Inhibition of TNF-alpha-induced necroptosis in FADD-deficient human Jurkat T cells after 24 hrs
Format: functional, cell-based
Outline: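 FADD-deficient human Jurkat T cells at 5×10^5 cells/mL, 24 h at 37 °C, 5% CO2, with 10 ng/mL human TNF-α plus compound at eleven concentrations (0.030–100 μM), each in duplicate. DMSO stocks diluted in DMSO; final DMSO 0.5%. Viability by luminescent ATP assay (CellTiter-Glo), expressed as signal with TNF-α plus compound over signal with compound alone. EC50 from the dose series.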

Question: Which EC50 does the source give for `Cc1nnsc1C(=O)N(C)Cc1c(F)cccc1Cl` here?
Answer: Its EC50 is 11 µM.

Question: How did the EC50 turn out when `CC(C)(C)c1nnsc1C(=O)NCc1c(F)cccc1Cl` was run?
Answer: Its EC50 is 18 µM.

Question: `Cc1nc(-c2ccc(Cl)cc2)sc1C(=O)NCc1c(F)cccc1Cl` was tested. Which EC50 did it give?
Answer: Its EC50 is over 100 µM.

Question: With `O=C(Nc1c(F)cccc1F)c1snnc1C1CC1` as the molecule, how does the EC50 read?
Answer: The EC50 was over 100 µM.

Question: How did the EC50 turn out when `O=C(NCc1c(F)cccc1Cl)c1snnc1C1CCCC1` was run?
Answer: The EC50 was 1.9 µM.

Question: For `O=C(NCc1ccccn1)c1snnc1C1CC1`, which EC50 is on record?
Answer: Its EC50 is 40 µM.

Question: Which EC50 does the source give for `O=C(NCc1c(F)ccc(F)c1Cl)c1snnc1C1CC1` here?
Answer: The EC50 was 0.52 µM.

Question: With `Cc1nnsc1C(=O)NCc1c(F)cccc1F` as the molecule, how does the EC50 read?
Answer: Its EC50 is 3.5 µM.

Question: With `O=C(NCCc1c(F)cccc1Cl)c1snnc1C1CC1` as the molecule, how does the EC50 read?
Answer: The EC50 was 27 µM.

Question: `CN(Cc1c(F)cccc1Cl)C(=O)c1snnc1C1CC1` was tested. Which EC50 did it give?
Answer: The EC50 was 16 µM.

Question: `O=C(NCc1c(F)cccc1Cl)c1snnc1C1CCCCC1` was tested. Which EC50 did it give?
Answer: Its EC50 is 6 µM.

Question: Which EC50 does the source give for `O=C(NCc1c(F)cccc1Cl)c1snnc1C1CCC1` here?
Answer: Its EC50 is 0.6 µM.

Question: With `O=C(NCc1c(F)cccc1Cl)c1sccc1Cl` as the molecule, how does the EC50 read?
Answer: The EC50 was 9.6 µM.

Question: How did the EC50 turn out when `O=C(NCc1c(F)cccc1Cl)c1snnc1C1CC1` was run?
Answer: Its EC50 is 0.5 µM.

Question: Which EC50 does the source give for `C[C@@H](NC(=O)c1snnc1C1CC1)c1c(F)cccc1Cl` here?
Answer: Its EC50 is over 100 µM.

Question: Which EC50 does the source give for `Fc1cccc(Cl)c1CNCc1snnc1C1CC1` here?
Answer: Its EC50 is over 100 µM.

Question: `O=C(NCc1c(F)cccc1C(F)(F)F)c1snnc1C1CC1` was tested. Which EC50 did it give?
Answer: Its EC50 is over 100 µM.

Question: Which EC50 does the source give for `Cc1cccc(Cl)c1CNC(=O)c1snnc1C1CC1` here?
Answer: The EC50 was 10 µM.

Question: With `CCCCC(NC(=O)c1snnc1C1CC1)c1c(F)cccc1Cl` (stereo not given) as the molecule, how does the EC50 read?
Answer: The EC50 was over 100 µM.

Question: Which EC50 does the source give for `Cc1c(C#N)csc1C(=O)NCc1c(F)cccc1Cl` here?
Answer: The EC50 was 1.2 µM.

Question: Which EC50 does the source give for `O=C(NCc1ncccc1F)c1snnc1C1CC1` here?
Answer: The EC50 was 9.6 µM.

Question: How did the EC50 turn out when `Cc1ccsc1C(=O)NC(C)c1c(F)cccc1Cl` (stereo not given) was run?
Answer: The EC50 was 3.9 µM.

Question: How did the EC50 turn out when `CC(C)c1nnsc1C(=O)NCc1c(F)cccc1Cl` was run?
Answer: The EC50 was 0.58 µM.

Question: How did the EC50 turn out when `N#Cc1cccc(Cl)c1CNC(=O)c1snnc1C1CC1` was run?
Answer: The EC50 was over 100 µM.

Question: Which EC50 does the source give for `CC(C)(NC(=O)c1snnc1C1CC1)c1c(F)cccc1Cl` here?
Answer: Its EC50 is over 100 µM.

Question: Which EC50 does the source give for `Cc1ccsc1C(=O)NCc1c(F)cccc1Cl` here?
Answer: Its EC50 is 7 µM.

Question: Which EC50 does the source give for `O=C(NCc1c(F)cccc1Cl)c1snnc1-c1ccccc1` here?
Answer: Its EC50 is over 100 µM.

Question: Which EC50 does the source give for `C[C@H](NC(=O)c1snnc1C1CC1)c1c(F)cccc1Cl` here?
Answer: The EC50 was 0.28 µM.

Question: With `Cc1nnccc1C(=O)NCc1c(F)cccc1Cl` as the molecule, how does the EC50 read?
Answer: Its EC50 is over 100 µM.

Question: Which EC50 does the source give for `Cc1csc(C(=O)NCc2c(F)cccc2Cl)c1Cl` here?
Answer: Its EC50 is 3.9 µM.

Question: Which EC50 does the source give for `O=C(NCc1ccccc1F)c1snnc1C1CC1` here?
Answer: The EC50 was 1.5 µM.

Question: `Cc1ccc(C(=O)NCc2c(F)cccc2Cl)s1` was tested. Which EC50 did it give?
Answer: Its EC50 is 3.9 µM.

Question: How did the EC50 turn out when `Cc1ccoc1C(=O)NCc1c(F)cccc1Cl` was run?
Answer: Its EC50 is 13 µM.

Question: How did the EC50 turn out when `O=C(NCc1c(F)ccc(Cl)c1F)c1snnc1C1CC1` was run?
Answer: Its EC50 is 0.18 µM.

Question: Which EC50 does the source give for `O=C(NC(c1ccccc1)c1c(F)cccc1Cl)c1snnc1C1CC1` (stereo not given) here?
Answer: The EC50 was over 100 µM.

Question: Which EC50 does the source give for `O=C(NCc1c(F)cccc1Cl)c1cccs1` here?
Answer: Its EC50 is 9.4 µM.

Question: Which EC50 does the source give for `Cc1c(S(=O)(=O)c2ccc(Cl)cc2)csc1C(=O)NCc1c(F)cccc1Cl` here?
Answer: Its EC50 is over 100 µM.

Question: Which EC50 does the source give for `Cc1ncoc1C(=O)NCc1c(F)cccc1Cl` here?
Answer: Its EC50 is over 100 µM.

Question: For `Cc1nnsc1C(=O)NCc1c(F)cccc1Cl`, which EC50 is on record?
Answer: Its EC50 is 1 µM.

Question: For `COc1ccccc1CNC(=O)c1snnc1C`, which EC50 is on record?
Answer: Its EC50 is over 100 µM.

Question: With `Cc1ncsc1C(=O)NCc1c(F)cccc1Cl` as the molecule, how does the EC50 read?
Answer: Its EC50 is 20 µM.

Question: How did the EC50 turn out when `O=C(NCc1c(F)cccc1F)c1snnc1C1CC1` was run?
Answer: The EC50 was 1.5 µM.

Question: For `CCOc1ccsc1C(=O)NCc1c(F)cccc1Cl`, which EC50 is on record?
Answer: Its EC50 is over 100 µM.

Question: With `O=C(NCc1c(F)cccc1Cl)c1sccc1C1CC1` as the molecule, how does the EC50 read?
Answer: The EC50 was 5.1 µM.

Question: How did the EC50 turn out when `Cc1nc(C)c(C(=O)NCc2c(F)cccc2Cl)s1` was run?
Answer: Its EC50 is over 100 µM.

Question: How did the EC50 turn out when `O=C(NCc1c(Cl)cccc1Cl)c1snnc1C1CC1` was run?
Answer: The EC50 was 6 µM.

Question: Which EC50 does the source give for `CCCc1nnsc1C(=O)NCc1c(F)cccc1Cl` here?
Answer: The EC50 was 4.1 µM.

Question: Which EC50 does the source give for `Cc1ccccc1CNC(=O)c1snnc1C` here?
Answer: Its EC50 is 27 µM.

Question: For `O=C(NCc1c(Cl)cccc1Oc1ccccc1)c1snnc1C1CC1`, which EC50 is on record?
Answer: The EC50 was over 100 µM.

Question: How did the EC50 turn out when `O=C(NCc1cccc2ccccc12)c1snnc1C1CC1` was run?
Answer: Its EC50 is over 100 µM.

Question: For `Cc1csc(C(=O)NCc2c(F)cccc2Cl)c1`, which EC50 is on record?
Answer: Its EC50 is 3.7 µM.

Question: How did the EC50 turn out when `O=C(NC(=O)c1c(F)cccc1Cl)c1snnc1C1CC1` was run?
Answer: Its EC50 is over 100 µM.

Question: Which EC50 does the source give for `CC(NC(=O)c1snnc1C1CC1)c1c(F)cccc1Cl` (stereo not given) here?
Answer: The EC50 was 0.4 µM.

Question: How did the EC50 turn out when `Cc1c(Br)csc1C(=O)NCc1c(F)cccc1Cl` was run?
Answer: The EC50 was 1.3 µM.
